Results taken from ChEMBL document CHEMBL1131213, “Novel euglycemic and hypolipidemic agents. 1” (J Med Chem, 1998).
One block for each compound: values may come before it.

Columns and labels:
Mus musculus [1] = experiment: Percent reduction in blood glucose is evaluated in db/db mice for euglycemic and hypolipidemic activities at a dose of 100 mg/kg
Mus musculus [2] = experiment: Percent reduction in triglyceride (TG) after 9 days of dosing in db/db is evaluated in mice for euglycemic and hypolipidemic activities at a dose of 100 mg/kg
Mus musculus [3] = experiment: Percent reduction in blood glucose is evaluated in db/db mice for euglycemic and hypolipidemic activities at a dose of 200 mg/kg
Mus musculus [4] = experiment: Percent reduction in triglyceride (TG) after 9 days of dosing in db/db is evaluated in mice for euglycemic and hypolipidemic activities
Mus musculus [5] = experiment: Percent reduction in blood glucose is evaluated in db/db mice for euglycemic and hypolipidemic activities at a dose of 10 mg/kg
Mus musculus [6] = experiment: Percent reduction in triglyceride (TG) after 9 days of dosing in db/db is evaluated in mice for euglycemic and hypolipidemic activities at a dose of 10 mg/kg
Mus musculus [7] = experiment: Percent reduction in triglyceride (TG) after 9 days of dosing in db/db is evaluated in mice for euglycemic and hypolipidemic activities at a dose of 200 mg/kg
[8] = Ratio between level in subcutaneous fat to that of the level in plasma; type: ADME
Outline: (§1)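 Wistar rats, two per drug, given 10 mg/kg orally and sacrificed at plasma tmax. Blood/plasma drawn just before sacrifice. Tissues perfused with phosphate buffer pH 5.8 and homogenized 1:4 in buffer. Drug measured by HPLC and reported as µg/g wet tissue. Ratios are tissue over plasma.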

Rattus norvegicus [9] = experiment: Tissue level at 10 mg/kg/po in wistar rats in brown fat; type: ADME, organism-based; conditions: in vivo
Outline: as §1

[10] = Pharmacokinetic parameter [Kel(1/h)] was evaluated at 10 mg/kg (p.o.) in Wistar rats; type: ADME, organism-based; design: dose 10 mg/kg, route oral; conditions: rat, in vivo, po
Outline: (§2)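 Wistar rats (175-200 g), fasted 12 h, water free, fed 3 h post-dose. Single 10 mg/kg oral dose as 0.5% CMC suspension. Orbital sinus blood taken at 0, 0.5, 1, 2, 3, 5, 8, 12 and 24 h. Plasma assayed by reverse-phase C18 HPLC with fluorescence detection. Noncompartmental analysis gave AUC0-∞, Kel, t1/2, Cmax and tmax.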

Rattus norvegicus [11] = experiment: Tissue level at 10 mg/kg/po in wistar rats in heart; type: ADME, organism-based; conditions: in vivo
Outline: as §1

Rattus norvegicus [12] = experiment: Tissue level at 10 mg/kg/po in wistar rats in subcutaneous fat; type: ADME, organism-based; conditions: in vivo
Outline: as §1

Rattus norvegicus [13] = experiment: Tissue level at 10 mg/kg/po in wistar rats in liver; type: ADME, organism-based; conditions: in vivo
Outline: as §1

[14] = Ratio between level in blood to that of the level in plasma; type: ADME
Outline: as §1

[15] = Ratio between level in heart to that of the level in plasma; type: ADME
Outline: as §1

[16] = Pharmacokinetic parameter (half-life) was evaluated at 10 mg/kg (p.o.) in Wistar rats; type: ADME, organism-based; design: dose 10 mg/kg, route oral; conditions: rat, in vivo, po
Outline: as §2

[17] = Ratio between level in liver to that of the level in plasma; type: ADME, tissue-based
Outline: as §1

[18] = Ratio between level in skeletal muscle to that of the level in plasma; type: ADME
Outline: as §1

[19] = Pharmacokinetic parameter [area under curve (AUC)] was evaluated at 10 mg/kg (p.o.) in Wistar rats; type: ADME, organism-based; design: dose 10 mg/kg, route oral; conditions: rat, in vivo, po
Outline: as §2

Rattus norvegicus [20] = experiment: Tissue level at 10 mg/kg/po in wistar rats in skeletal muscle; type: ADME, organism-based; conditions: in vivo
Outline: as §1

Rattus norvegicus [21] = experiment: Tissue level at 10 mg/kg/po in wistar rats in plasma; type: ADME, organism-based; conditions: in vivo
Outline: as §1

Rattus norvegicus [22] = experiment: Tissue level at 10 mg/kg/po in wistar rats in blood; type: ADME, organism-based; conditions: in vivo
Outline: as §1

[23] = Pharmacokinetic parameter (tmax(h)) was evaluated at 10 mg/kg (p.o.) in Wistar rats; type: ADME, organism-based; design: dose 10 mg/kg, route oral; conditions: rat, in vivo, po
Outline: as §2

[24] = Pharmacokinetic parameter (Cmax) was evaluated at 10 mg/kg (p.o.) in Wistar rats; type: ADME, organism-based; design: dose 10 mg/kg, route oral; conditions: rat, in vivo, po
Outline: as §2

[25] = Ratio between level in brown fat to that of the level in plasma; type: ADME
Outline: as §1

[26] = Pharmacokinetic Parameter [Kel(1/h)] was evaluated at 10 mg/kg (p.o.) in Wistar rats; type: ADME, organism-based; design: dose 10 mg/kg, route oral; conditions: rat, in vivo, po
Outline: as §2

[27] = Pharmacokinetic Parameter (Cmax) was evaluated at 10 mg/kg (p.o.) in Wistar rats; type: ADME, organism-based; design: dose 10 mg/kg, route oral; conditions: rat, in vivo, po
Outline: as §2

[28] = Pharmacokinetic Parameter [tmax(h)] was evaluated at 10 mg/kg (p.o.) in Wistar rats; type: ADME, organism-based; design: dose 10 mg/kg, route oral; conditions: rat, in vivo, po
Outline: as §2

[29] = Pharmacokinetic Parameter (half-life) was evaluated at 10 mg/kg (p.o.) in Wistar rats; type: ADME, organism-based; design: dose 10 mg/kg, route oral; conditions: rat, in vivo, po
Outline: as §2

[30] = Pharmacokinetic Parameter [Area under curve (AUC)] was evaluated at 10 mg/kg (p.o.) in Wistar rats; type: ADME, organism-based; design: dose 10 mg/kg, route oral; conditions: rat, in vivo, po
Outline: as §2

SMILES: O=C1NC(=O)C(Cc2ccc(OCCn3c4ccccc4c4ccccc43)cc2)S1 (stereo unspecified)
- Reduction (Mus musculus [1]): 0%
- Reduction (Mus musculus [2]): 21%

SMILES: O=C1NC(=O)/C(=C/c2ccc(OCCn3ccc4ccccc43)cc2)S1
- Reduction (Mus musculus [3]): 33%
- Reduction (Mus musculus [4]): 37%

SMILES: CN(CCOc1ccc(/C=C2\SC(=O)NC2=O)cc1)c1ccccn1
- Reduction (Mus musculus [5]): 56%
- Reduction (Mus musculus [1]): 56%
- Reduction (Mus musculus [2]): 32%
- Reduction (Mus musculus [6]): 32%

SMILES: O=C1NC(=O)/C(=C/c2ccc(OCCN3CCc4ccccc43)cc2)S1
- Reduction (Mus musculus [7]): 83%
- Reduction (Mus musculus [3]): 61%

SMILES: O=C1NC(=O)/C(=C\c2ccc(OCCn3c4ccccc4c4ccccc43)cc2)S1
- Reduction (Mus musculus [1]): 0%
- Reduction (Mus musculus [2]): 44%

SMILES: Cc1c(C)n(CCOc2ccc(/C=C3\SC(=O)NC3=O)cc2)c2ccccc12
- Reduction (Mus musculus [7]): 2%
- Reduction (Mus musculus [3]): 40%

- Kp [8]: 0.13
- Concentration (Rattus norvegicus [9]): 1.23 µg/g
- k el [10]: 6.94e-05 s⁻¹
- Concentration (Rattus norvegicus [11]): 2.45 µg/g
- Concentration (Rattus norvegicus [12]): 1.5 µg/g
- Concentration (Rattus norvegicus [13]): 10.01 µg/g
- blood plasma ratio [14]: 0.62
- Kp [15]: 0.21
- half-life [16]: 3.28 h
- Kp [17]: 0.85
- Kp [18]: 0.07
- AUC [19]: 129000 ng·h/mL
- Concentration (Rattus norvegicus [20]): 0.85 µg/g
- Concentration (Rattus norvegicus [21]): 11800 ng/mL
- Concentration (Rattus norvegicus [22]): 7240 ng/mL
- Tmax [23]: 3.67 h
- Cmax [24]: 14500 ng/mL
- Kp [25]: 0.1
SMILES: O=C1NC(=O)C(Cc2ccc(OCCn3ccc4ccccc43)cc2)S1 (stereo unspecified)
- Reduction (Mus musculus [1]): 74%
- Reduction (Mus musculus [2]): 77%

SMILES: O=C1NC(=O)/C(=C/c2ccc(OCCn3c(C(=O)O)cc4ccccc43)cc2)S1
- Reduction (Mus musculus [7]): 0%
- Reduction (Mus musculus [3]): 12%

SMILES: O=C1NC(=O)/C(=C/c2ccc(OCCn3ccc4cc(Cl)ccc43)cc2)S1
- Reduction (Mus musculus [7]): 11%
- Reduction (Mus musculus [3]): 39%

SMILES: O=C1NC(=O)C(Cc2ccc(OCCN3CCc4ccccc43)cc2)S1 (stereo unspecified)
- Reduction (Mus musculus [7]): 79%
- Reduction (Mus musculus [3]): 33%

SMILES: COC(=O)C(N)Cc1cn(CCOc2ccc(/C=C3\SC(=O)NC3=O)cc2)c2ccccc12 (stereo unspecified)
- Reduction (Mus musculus [1]): 27%
- Reduction (Mus musculus [2]): 64%

SMILES: CCOC(=O)c1cc2ccccc2n1CCOc1ccc(/C=C2\SC(=O)NC2=O)cc1
- Reduction (Mus musculus [7]): 13%
- Reduction (Mus musculus [3]): 0%

SMILES: O=C1NC(=O)/C(=C/c2ccc(OCCn3cnc4ccccc43)cc2)S1
- Reduction (Mus musculus [7]): 76%
- Reduction (Mus musculus [3]): 33%

SMILES: O=C1NC(=O)/C(=C/c2ccc(OCCn3ccc4cccnc43)cc2)S1
- Reduction (Mus musculus [7]): 79%
- Reduction (Mus musculus [3]): 36%

SMILES: O=C1NC(=O)/C(=C/c2ccc(OCCn3ccnc3)cc2)S1
- Reduction (Mus musculus [7]): 72%
- Reduction (Mus musculus [3]): 13%

SMILES: O=C1NC(=O)C(Cc2ccc(OCCn3ccc4cccnc43)cc2)S1 (stereo unspecified)
- Reduction (Mus musculus [7]): 74%
- Reduction (Mus musculus [3]): 33%

SMILES: Cc1cc2ccccc2n1CCOc1ccc(/C=C2\SC(=O)NC2=O)cc1
- Reduction (Mus musculus [7]): 41%
- Reduction (Mus musculus [3]): 16%

- Kp [8]: 0.53
- Concentration (Rattus norvegicus [9]): 2.1 µg/g
- Concentration (Rattus norvegicus [11]): 1.63 µg/g
- Concentration (Rattus norvegicus [12]): 14.32 µg/g
- Concentration (Rattus norvegicus [13]): 10.9 µg/g
- blood plasma ratio [14]: 0.51
- Kp [15]: 0.06
- Kp [17]: 0.4
- Kp [18]: 0.03
- k el [26]: 0.0002 s⁻¹
- Concentration (Rattus norvegicus [20]): 0.87 µg/g
- Concentration (Rattus norvegicus [21]): 27200 ng/mL
- Cmax [27]: 29400 ng/mL
- Concentration (Rattus norvegicus [22]): 13800 ng/mL
- Tmax [28]: 0.5 h
- half-life [29]: 1.02 h
- AUC [30]: 59200 ng·h/mL
- Kp [25]: 0.08
SMILES: CN(CCOc1ccc(CC2SC(=O)NC2=O)cc1)c1ccccn1.O=C(O)/C=C\C(=O)O (stereo unspecified) [ROSIGLITAZONE MALEATE]
- Reduction (Mus musculus [5]): 55%
- Reduction (Mus musculus [4]): 37%

SMILES: CN(CCOc1ccc(CC2SC(=O)NC2=O)cc1)c1ccccn1 (stereo unspecified) [ROSIGLITAZONE]
- Reduction (Mus musculus [7]): 55%
- Reduction (Mus musculus [5]): 100%
- Reduction (Mus musculus [3]): 67%
- Reduction (Mus musculus [1]): 71%
- Reduction (Mus musculus [2]): 46%
- Reduction (Mus musculus [6]): 46%

SMILES: Cc1c(C)c2c(c(C)c1O)CCC(C)(COc1ccc(CC3SC(=O)NC3=O)cc1)O2 (stereo unspecified) [TROGLITAZONE]
- Reduction (Mus musculus [5]): 41%
